In data set [1] the target is Major prion protein (Mus musculus) (UniProt P04925). As to the kind of experiment: Antiprion activity against mouse recombinant PrP expressed in Fukuoka-1 stain infected mouse GT1-7 cells assessed as remaining PrP-res level at 10 uM after 72 hrs by Western blotting relative to control. The data set is classed as cell-based. The gist of the method: (§1)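 GT+FK cells (GT1-7 neuronal line persistently infected with Fukuoka-1 agent) in DMEM/10% FBS, 37°C, 5% CO2; 1.5 × 10⁵ cells/well, dosed 15 h after plating with compound from fresh 10 mM DMSO stock (vehicle 0.1%) for 72 h. Lysates in Triton X-100/deoxycholate buffer adjusted to 2 mg/ml protein; PrP^Sc by Western blot with M-20 antibody, densitometry versus solvent control; effective if <70% of control; ≥2 independent experiments.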

Data set [2] has the same target. Put plainly: Antiprion activity against mouse recombinant PrP expressed in Fukuoka-1 stain infected mouse GT1-7 cells at 10 uM after 72 hrs by Western blotting. The data set is classed as cell-based. The gist of the method:
as §1
A general note: Immunoblotting shows a protein as a band on a membrane.

The next data set addresses Major prion protein (Mus musculus, UniProt P04925). Put plainly: Binding affinity to mouse recombinant PrP (121-231) after 10 mins by surface plasmon resonance assay. The method in brief:
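Recombinant mouse PrP(121-231) immobilized on CM5 chip; compounds at various concentrations injected in HEPES-buffered saline (pH 7.4) with 0.1% P20 and 5% DMSO, 1 min at 30 μl/min, then buffer alone for 10 min. Blank-chip corrected; Kd fitted from concentration dependence of sensorgram response.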

The nature of data set [3]: Solubility of the compound. The data set is classed as physicochemical.

Sequence of Major prion protein (Mus musculus) (P04925 whole entry): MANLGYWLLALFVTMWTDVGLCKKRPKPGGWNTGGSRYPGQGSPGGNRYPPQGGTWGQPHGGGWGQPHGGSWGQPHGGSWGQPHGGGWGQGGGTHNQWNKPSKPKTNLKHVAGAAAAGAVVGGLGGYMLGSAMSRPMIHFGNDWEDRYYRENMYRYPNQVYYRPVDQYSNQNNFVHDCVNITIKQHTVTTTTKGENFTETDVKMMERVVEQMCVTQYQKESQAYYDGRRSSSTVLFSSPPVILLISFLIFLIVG
Sequence of Major prion protein (P04925 whole entry): as above

For `CCC(C)C(NC(=O)c1ccccc1)C(=O)N1CCc2ccccc21` (stereo not drawn), the Activity in data set [1] is 36.8%; in data set [2] it was less than 70%. Further, the Kd on Major prion protein (read-out: Kd) stood at 51.2 µM. Consider `CN1/C(=C/C(=O)Nc2cccs2)c2ccccc2CC1(C)C`, for which, in data set [1], the Activity was determined as 57.4%. On to `O=C(CSc1ncnc2sc3c(c12)CCC3)NCC1CCCO1` (stereo not drawn), for which, on Major prion protein, the dissociation constant Kd result is recorded as “Not Active”. With `O=C1c2cccc3cccc(c23)N1CC(=O)N1CC2CCC1C2` (stereo not drawn), the Activity in data set [1] stood at 65%. In the case of `Cc1ccc(NC(=O)CN2C(=O)NC3(CCc4ccccc43)C2=O)cc1` (stereo not drawn), the Activity in data set [1] came to 150%. In the case of `C=CCNC(=O)NC(=O)CSc1nc2ccccc2n1CC(C)C`, the Kd entry on Major prion protein is on record as “Not Active”. For `CC1Cc2ccccc2N1C(=O)COc1ncnc2sccc12` (stereo not drawn), the Activity in data set [1] was determined as 67.4%.

For `Cc1cccc2cc(C#N)c(N3CCCN(C(=O)C4CCC4)CC3)nc12`, the Activity in data set [1] is 50.6%. Still for that read-out and setting: next, `O=C(CSc1nc2ccccc2[nH]1)NC1CCCc2ccccc21` (stereo not drawn): 64.9%. On to `Cc1cccc2cc3c(N)c(C(=O)NC4CCCC4)sc3nc12`, for which the Activity in data set [1] was 41.9%; in data set [2] it was less than 70%. The dissociation constant Kd at Major prion protein (read-out: Kd) was 86.1 µM.

Regarding `O=C(COC(=O)c1c2c(nc3ccccc13)CCC2)NC1CCCC1`, in data set [1], the Activity stood at 62.9%. Same read-out and setting: next, `CC1CCCCC1NC(=O)COc1ncnc2sc3c(c12)CCC3` (stereo not drawn): 68.8%; `O=C(CCc1nc2ccccc2c(=O)[nH]1)NC1CCCc2ccccc21` (stereo not drawn): 65%. Turning to `O=C(NCc1ccccn1)C1CC2c3ccccc3C1c1ccccc12` (stereo not drawn), in data set [1], the Activity is 54.7%. Besides, in data set [3], the solubility result is “Insoluble”.

Regarding `O=C(Cc1c[nH]c2ccccc12)NC1CCc2ccccc2C1` (stereo not drawn), in data set [1], the Activity is 55.3%. Moreover, the Kd at Major prion protein (read-out: Kd) worked out at 48.6 µM. In the case of `CCCCNc1nc2ccccc2n1CC(=O)N1CCc2ccccc21`, the results for the Activity in data set [1] and in data set [2] were 37.3% and less than 70%, respectively. Besides, on Major prion protein (read-out: Kd), the Kd was 20 µM. For `Cc1cc2cc3c(cc2nc1SCCN1CCCCC1)OCCO3` the same measures were 47.4%, less than 70% and 50.8 µM. Regarding `CC(=O)N(Cc1ccccc1)Cc1cc2cccc(C)c2n2nnnc12`, the equilibrium dissociation constant (Kd) result at Major prion protein is on record as “Not Active”. `O=C(Cc1coc2cc3c(cc12)CCC3)N1CCc2ccccc21`: the Activity in data set [1] was found to be 63.7%.

For `N#Cc1c(NC(=O)c2cc3c(s2)CCCC3)sc2c1CCCC2`, the Activity in data set [1] was 66.9%. Still for that read-out and setting: next, `Cc1ccc2c(c1)c1c(n2CC(O)CN2CCCCC2)C(=O)CCC1` (stereo not drawn): 51.3%; `O=C(CN1C(=O)COc2ccccc21)N1CCCc2ccccc21`: 57.5%. On the same count and under the same terms, next, `O=C(COc1ncnc2ccccc12)NC1CCCc2ccccc21` (stereo not drawn): 53%; `Cc1cccc(NC(=O)N2CCCC2C(=O)NC2CCCC2)c1` (stereo not drawn): 63.2%; `CCCc1nc2ccccc2n1CC(=O)N1CCCc2ccccc21`: 67.2%.

Regarding `O=C(CN1C(=O)NC2(CCCc3ccccc32)C1=O)N1CCCCC1` (stereo not drawn), the Activity in data set [1] came out at 67.1%. In the case of `CC1CCCCN1CC(=O)Nc1sc2c(c1C#N)CCCCC2` (stereo not drawn), the Activity in data set [1] amounted to 58.8%. Further, on Major prion protein (read-out: Kd), the Kd amounted to 21.9 µM.

The term Kd denotes the free concentration of one partner at which half of the binding sites on the other are occupied at equilibrium, for simple one-to-one binding.

Source of the values: ChEMBL document CHEMBL1629590, “Variety of antiprion compounds discovered through an in silico screen based on cellular-form prion protein structure: Correlation between antiprion activity and binding affinity” (Antimicrob Agents Chemother, 2009).
